Activity calls are given as the source filed them. No cut-off for these calls is given here.
Columns and labels:
[1] = target: T1, Angiotensin-converting enzyme (Rattus norvegicus) (UniProt P47820); experiment: In vivo inhibition of Angiotensin I converting enzyme at 100ug/Kg in anaesthetized rats;o denotes 'Inactive'; assay type: organism-based
T1 sequence (whole entry): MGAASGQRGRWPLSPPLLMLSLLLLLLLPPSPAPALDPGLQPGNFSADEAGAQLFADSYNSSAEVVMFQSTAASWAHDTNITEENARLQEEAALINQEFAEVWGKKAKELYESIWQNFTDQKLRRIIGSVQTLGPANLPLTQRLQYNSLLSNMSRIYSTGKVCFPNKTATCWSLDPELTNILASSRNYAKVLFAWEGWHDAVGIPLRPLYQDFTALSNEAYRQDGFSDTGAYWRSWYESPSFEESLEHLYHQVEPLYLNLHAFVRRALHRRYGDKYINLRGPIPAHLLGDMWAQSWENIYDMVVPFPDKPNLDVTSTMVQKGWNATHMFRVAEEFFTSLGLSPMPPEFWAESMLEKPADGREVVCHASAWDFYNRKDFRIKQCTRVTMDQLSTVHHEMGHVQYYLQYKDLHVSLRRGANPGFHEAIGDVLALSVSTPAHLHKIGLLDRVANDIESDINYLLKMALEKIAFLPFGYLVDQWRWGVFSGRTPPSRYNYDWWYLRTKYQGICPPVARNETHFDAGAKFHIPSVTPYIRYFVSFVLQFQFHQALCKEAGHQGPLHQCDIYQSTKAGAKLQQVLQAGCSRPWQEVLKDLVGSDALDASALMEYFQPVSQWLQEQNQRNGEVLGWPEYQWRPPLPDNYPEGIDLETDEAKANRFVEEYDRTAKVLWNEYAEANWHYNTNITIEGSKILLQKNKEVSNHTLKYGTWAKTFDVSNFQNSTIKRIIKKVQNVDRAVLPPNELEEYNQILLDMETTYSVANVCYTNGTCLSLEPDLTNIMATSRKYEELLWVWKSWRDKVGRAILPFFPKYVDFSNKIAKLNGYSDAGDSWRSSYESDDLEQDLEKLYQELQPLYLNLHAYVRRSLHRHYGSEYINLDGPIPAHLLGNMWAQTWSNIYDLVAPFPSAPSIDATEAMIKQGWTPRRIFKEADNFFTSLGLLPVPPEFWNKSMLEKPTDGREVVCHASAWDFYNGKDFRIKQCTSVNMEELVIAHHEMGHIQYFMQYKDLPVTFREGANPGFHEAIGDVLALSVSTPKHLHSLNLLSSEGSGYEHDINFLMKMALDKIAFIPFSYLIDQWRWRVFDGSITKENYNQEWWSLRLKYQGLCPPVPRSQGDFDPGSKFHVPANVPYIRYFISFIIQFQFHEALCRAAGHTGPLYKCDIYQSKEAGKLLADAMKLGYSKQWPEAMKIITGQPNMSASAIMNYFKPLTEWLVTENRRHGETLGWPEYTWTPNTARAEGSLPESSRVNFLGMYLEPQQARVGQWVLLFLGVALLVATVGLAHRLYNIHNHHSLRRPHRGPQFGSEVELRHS
Outline: (§1)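 Sprague–Dawley rats under inactin (100 mg/kg) or dial urethane; carotid and jugular cannulas, arterial blood pressure recorded. Angiotensin I response as percent of control; ID50 by linear regression.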

[2] = target: T1, Angiotensin-converting enzyme (Rattus norvegicus); experiment: Compound was tested for bradykinin potentiation at 0.1 ug/kg dose; assay type: functional
[3] = target: T1, Angiotensin-converting enzyme (Rattus norvegicus); experiment: (§2) In vivo inhibition of Angiotensin I converting enzyme in anaesthetized rats; assay type: organism-based
[4] = target: T2, Angiotensin-converting enzyme (Oryctolagus cuniculus) (UniProt P12822); experiment: In vitro inhibition of Angiotensin I converting enzyme relative to captopril(=1)
T2 sequence (whole entry): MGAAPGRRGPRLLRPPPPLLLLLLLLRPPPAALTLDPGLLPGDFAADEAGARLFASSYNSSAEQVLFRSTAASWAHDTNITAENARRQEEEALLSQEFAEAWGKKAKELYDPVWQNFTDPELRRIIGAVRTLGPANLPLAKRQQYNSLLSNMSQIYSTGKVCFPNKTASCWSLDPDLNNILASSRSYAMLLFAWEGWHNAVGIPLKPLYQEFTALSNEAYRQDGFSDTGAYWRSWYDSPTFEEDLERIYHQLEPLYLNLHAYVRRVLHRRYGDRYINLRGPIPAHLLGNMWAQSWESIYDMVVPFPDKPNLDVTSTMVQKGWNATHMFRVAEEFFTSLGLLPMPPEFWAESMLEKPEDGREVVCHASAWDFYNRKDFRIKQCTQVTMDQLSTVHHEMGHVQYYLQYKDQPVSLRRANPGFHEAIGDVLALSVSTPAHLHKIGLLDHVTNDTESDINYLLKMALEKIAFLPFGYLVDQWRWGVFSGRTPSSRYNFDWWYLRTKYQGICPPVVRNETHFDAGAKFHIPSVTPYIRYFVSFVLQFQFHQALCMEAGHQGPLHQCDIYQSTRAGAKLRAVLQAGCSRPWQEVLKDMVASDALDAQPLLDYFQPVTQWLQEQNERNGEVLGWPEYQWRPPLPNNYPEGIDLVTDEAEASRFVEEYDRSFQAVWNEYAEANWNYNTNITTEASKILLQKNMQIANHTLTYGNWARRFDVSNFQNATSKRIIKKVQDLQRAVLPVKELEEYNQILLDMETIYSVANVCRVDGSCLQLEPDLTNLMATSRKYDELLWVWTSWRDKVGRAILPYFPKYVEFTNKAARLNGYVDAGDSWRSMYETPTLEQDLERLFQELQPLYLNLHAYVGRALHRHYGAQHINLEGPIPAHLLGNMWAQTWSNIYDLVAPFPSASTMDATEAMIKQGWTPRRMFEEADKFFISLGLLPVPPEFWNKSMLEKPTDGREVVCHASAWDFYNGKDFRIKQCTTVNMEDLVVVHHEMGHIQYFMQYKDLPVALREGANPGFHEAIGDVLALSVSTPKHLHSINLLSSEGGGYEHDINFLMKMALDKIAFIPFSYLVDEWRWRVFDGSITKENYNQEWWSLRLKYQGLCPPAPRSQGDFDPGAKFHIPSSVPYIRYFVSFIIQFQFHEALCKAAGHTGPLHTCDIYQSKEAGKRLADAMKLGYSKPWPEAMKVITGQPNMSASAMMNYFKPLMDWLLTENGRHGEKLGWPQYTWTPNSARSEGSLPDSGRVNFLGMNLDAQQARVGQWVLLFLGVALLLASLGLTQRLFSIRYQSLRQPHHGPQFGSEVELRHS
Outline: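 Crude ACE from rabbit lung acetone powder extracted in 50 mM potassium phosphate pH 8.3, spun 40000g. Final assay: 100 mM phosphate pH 8.3, 300 mM NaCl, 5 mM hippuryl-His-Leu; enzyme added last, 30 min at 37 °C, stopped with HCl. Hippuric acid extracted into EtOAc, dried, redissolved in water, read by absorbance.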

[5] = target: T1, Angiotensin-converting enzyme (Rattus norvegicus); experiment: In vivo inhibition of Angiotensin I converting enzyme at […] in anaesthetized rats;z denotes 'Inactive'; assay type: organism-based; outline: as §1
[6] = target: T1, Angiotensin-converting enzyme (Rattus norvegicus); experiment: as §2; assay type: organism-based; outline: as §1; remark: listed apart in the source
[7] = organism: Rattus norvegicus; experiment: Compound was tested peroral on the spontaneous hypertensive rat; assay type: functional
Outline: (§3)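 Spontaneously hypertensive rats; drug in 0.4% methylcellulose, or water, saline or 5% ethanol. Aortic catheter via caudal artery under ether, rats conscious in restrainers; pressure averaged over 30 min, heart rate from pulse trace. Dosed after about 90 min, usually followed for 4 h.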

[8] = test system: Rattus norvegicus; experiment: Compound was tested orally on the spontaneous hypertensive rat and blood pressure noted at half-hour interval; assay type: functional; outline: as §3
[9] = target: T1, Angiotensin-converting enzyme (Rattus norvegicus); experiment: In vivo inhibition of Angiotensin I converting enzyme at 100ug/Kg in anaesthetized rats;z denotes 'Inactive'; assay type: organism-based; outline: as §1
[10] = test system: Rattus norvegicus; experiment: Compound was tested for bradykinin potentiation at 0.1 ug/kg dose.; assay type: functional
[11] = target: T1, Angiotensin-converting enzyme (Rattus norvegicus); experiment: In vivo inhibition of Angiotensin I converting enzyme at 100 ug/kg in anaesthetized rats; assay type: organism-based; outline: as §1
[12] = target: T1, Angiotensin-converting enzyme (Rattus norvegicus); experiment: In vivo inhibition of Angiotensin I converting enzyme at […] in anaesthetized rats.;z denotes 'Inactive'; assay type: organism-based; outline: as §1

| relative potency [4] | Structure (SMILES) | Delta blood pressure [2] [mmHg] | other results |
| --- | --- | --- | --- |
| 0.5 | CO[C@@H]1C[C@@H](C(=O)O)N(C(=O)C(C)CS)C1 (stereo not given in full) | – | ID50 [6]: 1.21 mg/kg |
| 2.6 | O=C(O)[C@@H]1CC2(CN1C(=O)CCS)SCCS2 | 38 | ID50 [3]: 0.078 mg/kg |
| 1 | O=C(O)[C@@H]1CC2(CN1C(=O)CCS)SCCCS2 | 19 | ID50 [3]: 0.01 mg/kg |
| 4 | C[C@H](CS)C(=O)N1CC2(C[C@H]1C(=O)O)SCCS2 | – | Delta blood pressure [10]: 43 mmHg; SHR delta blood pressure [8]: 17 dec |
| 0.9 | COC1(OC)C[C@@H](C(=O)O)N(C(=O)C(C)CS)C1 (stereo not given in full) | – | – |

Further lines, the compound ahead of its results:

| Structure (SMILES) | relative potency [4] | Delta blood pressure [2] [mmHg] | other results |
| --- | --- | --- | --- |
| CC(CS)C(=O)N1C[C@H](F)C[C@H]1C(=O)O (stereo not given in full) | – | 53 | ID50 [1]: inactive |
| CC(CS)C(=O)N1CC2(C[C@H]1C(=O)O)OCCO2 (stereo not given in full) | 1 | 43 | ID50 [3]: 0.065 mg/kg |
| CC(CS)C(=O)N1C[C@@H](SCc2ccccc2)C[C@H]1C(=O)O (stereo not given in full) | – | 5 | ID50 [5]: Inactive at 100 ug/kg |
| COC1=C[C@@H](C(=O)O)N(C(=O)C(C)CS)C1 (stereo not given in full) | – | 52 | ID50 [1]: inactive |
| CO[C@H]1C[C@@H](C(=O)O)N(C(=O)C(C)CS)C1 (stereo not given in full) | 0.53 | 60 | ID50 [6]: 0.073 mg/kg |
| CC(CS)C(=O)N1CC2(C[C@H]1C(=O)O)SCCCS2 (stereo not given in full) | 1.07 | – | ID50 [3]: 0.048 mg/kg |
| CS[C@H]1C[C@@H](C(=O)O)N(C(=O)C(C)CS)C1 (stereo not given in full) | – | – | ID50 [6]: 0.398 mg/kg |
| CC(CS)C(=O)N1CC2(C[C@H]1C(=O)O)SCCS2 (stereo not given in full) | 1.26 | 34 | ID50 [3]: 0.026 mg/kg; SHR delta blood pressure [7]: 35 dec; SHR delta blood pressure [8]: 22 dec |
| CC(CS)C(=O)N1C[C@H](OCCOc2ccccc2)C[C@H]1C(=O)O (stereo not given in full) | – | 9 | ID50 [1]: inactive |
| CC(CS)C(=O)N1C[C@@H](Sc2ccccc2)C[C@H]1C(=O)O (stereo not given in full) | – | 22 | ID50 [6]: 0.544 mg/kg |
| CC(CS)C(=O)N1C[C@@H](SC2CCCCC2)C[C@H]1C(=O)O (stereo not given in full) | – | 6 | ID50 [9]: Inactive at 100 ug/kg |
| CC(CS)C(=O)N1C[C@@H](O)C[C@H]1C(=O)O (stereo not given in full) | – | 40 | ID50 [6]: 0.367 mg/kg |
| CC(CS)C(=O)N1C[C@H](O)C[C@H]1C(=O)O (stereo not given in full) | – | 48 | ID50 [6]: 0.253 mg/kg |
| CC(CS)C(=O)N1C[C@H](Oc2ccc(Cl)cc2)C[C@H]1C(=O)O (stereo not given in full) | – | 23 | ID50 [1]: inactive |
| CC(CS)C(=O)N1C[C@@H](F)C[C@H]1C(=O)O (stereo not given in full) | – | – | ID50 [11]: 0.581 mg/kg |
| CC(CS)C(=O)N1CC2(C[C@H]1C(=O)O)OCC(C)(C)CO2 (stereo not given in full) | 1 | 46 | ID50 [3]: 0.359 mg/kg; Delta blood pressure [8]: 25 mmHg |
| CC(CS)C(=O)N1C[C@@H](OCc2ccccc2)C[C@H]1C(=O)O (stereo not given in full) | 0.56 | 40 | ID50 [12]: Inactive at 100 ug/kg |
| CC(CS)C(=O)N1C[C@@H](N=[N+]=[N-])C[C@H]1C(=O)O (stereo not given in full) | 0.54 | – | – |
| CO/N=C1\C[C@@H](C(=O)O)N(C(=O)C(C)CS)C1 (stereo not given in full) | 1 | – | – |
| CC(CS)C(=O)N1C[C@H](OCc2ccccc2)C[C@H]1C(=O)O (stereo not given in full) | – | 47 | ID50 [6]: 0.508 mg/kg |
| CCOCCO[C@@H]1C[C@@H](C(=O)O)N(C(=O)C(C)CS)C1 (stereo not given in full) | – | 45 | ID50 [6]: 0.372 mg/kg |
| CC(CS)C(=O)N1C[C@@H](C#N)C[C@H]1C(=O)O (stereo not given in full) | – | 47 | ID50 [1]: inactive |
